Test results reported in ChEMBL document CHEMBL1926518, “Synthesis of macrolones with central piperazine ring in the linker and its influence on antibacterial activity” (2011).
In brackets after ≈: the same amount, converted by molar mass.

Assays:
Type in all cases: functional
[1] = test system: Staphylococcus aureus; experiment: Antibacterial activity against constitutive macrolide, licosamide and streptogramin-resistant Staphylococcus aureus PK2 by broth microdilution technique
Method in brief: (§1)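 MICs were determined by CLSI broth microdilution, with double dilutions of compound. Staphylococci were grown on Mueller–Hinton agar before testing. Results are given in µg/mL.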

[2] = test system: Streptococcus pneumoniae; experiment: Antibacterial activity against efflux-mediated macrolide-resistant Streptococcus pneumoniae Ci137 by broth microdilution technique
Method in brief: (§2)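 MICs were determined by CLSI broth microdilution, with double dilutions of compound. In the streptococcal medium, 5% horse serum replaced lysed blood. Streptococci were grown on Columbia agar with 5% sheep blood before testing. Results are given in µg/mL.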

[3] = test system: Streptococcus pneumoniae; experiment: Antibacterial activity against inducible macrolide-resistant, constitutive licosamide and streptogramin-resistant Streptococcus pneumoniae 134 GR-Micro by broth microdilution technique; method in brief: as §2
[4] = test system: Haemophilus influenzae; experiment: Antibacterial activity against Haemophilus influenzae ATCC 49247 by broth microdilution technique
Method in brief: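 MIC by broth microdilution per CLSI guidelines with doubling dilutions of compounds. Before testing, organisms were grown on Mueller-Hinton chocolate agar. Values reported in µg/mL.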

[5] = test system: Staphylococcus aureus; experiment: Antibacterial activity against erythromycin-sensitive Staphylococcus aureus ATCC 13709 by broth microdilution technique
Method in brief: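 MIC by broth microdilution per CLSI guidelines with doubling dilutions of compounds. Before testing, staphylococci were grown on Mueller–Hinton agar. Values reported in µg/mL.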

[6] = test system: Streptococcus pyogenes; experiment: Antibacterial activity against inducible macrolide, licosamide and streptogramin-resistant Streptococcus pyogenes Finland 11 by broth microdilution technique; method in brief: as §2
[7] = test system: Streptococcus pyogenes; experiment: Antibacterial activity against constitutive macrolide, licosamide and streptogramin-resistant Streptococcus pyogenes 166 GR-Micro by broth microdilution technique; method in brief: as §2
[8] = test system: Staphylococcus aureus; experiment: Antibacterial activity against inducible macrolide, licosamide and streptogramin-resistant Staphylococcus aureus 90256/97 by broth microdilution technique; method in brief: as §1
[9] = test system: Streptococcus pyogenes; experiment: Antibacterial activity against erythromycin-sensitive Streptococcus pyogenes 3565 by broth microdilution technique
Method in brief: (§3)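 Streptococcal MICs by CLSI broth microdilution with doubling dilutions, but with 5% horse serum in the medium in place of lysed blood. Before testing, strains were grown on Columbia agar with 5% sheep blood. Values reported in µg/mL.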

[10] = test system: Streptococcus pneumoniae; experiment: Antibacterial activity against constitutive macrolide, licosamide and streptogramin-resistant Streptococcus pneumoniae 58 Spain by broth microdilution technique; method in brief: as §2
[11] = test system: Staphylococcus aureus; experiment: Antibacterial activity against efflux-mediated macrolide-resistant Staphylococcus aureus PK1 by broth microdilution technique; method in brief: as §1
[12] = test system: Moraxella catarrhalis; experiment: Antibacterial activity against Moraxella catarrhalis ATCC 23246 by broth microdilution technique
Method in brief: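 MIC by broth microdilution per CLSI guidelines with doubling dilutions of compounds. Before testing, organisms were grown on Columbia agar with 5% sheep blood. Values reported in µg/mL.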

[13] = test system: Streptococcus pyogenes; experiment: Antibacterial activity against efflux-mediated macrolide-resistant Streptococcus pyogenes 3 Finland by broth microdilution technique; method in brief: as §2
[14] = test system: Streptococcus pneumoniae; experiment: Antibacterial activity against erythromycin-sensitive Streptococcus pneumoniae SP030 by broth microdilution technique; method in brief: as §3

Compound	MIC [1] [µg/mL]	MIC [2] [µg/mL]	MIC [3] [µg/mL]	MIC [4] [µg/mL]	MIC [5] [µg/mL]	MIC [6] [µg/mL]	MIC [7] [µg/mL]	MIC [8] [µg/mL]	MIC [9] [µg/mL]	MIC [10] [µg/mL]	MIC [11] [µg/mL]	MIC [12] [µg/mL]	MIC [13] [µg/mL]	MIC [14] [µg/mL]
CCOC(=O)c1cn(C2CC2)c2ccc(C#CCN3CCN(CCC(=O)O[C@H]4[C@H](C)O[C@@H](O[C@H]5[C@H](C)[C@@H](O[C@@H]6O[C@H](C)C[C@H](N(C)C)[C@H]6O)[C@](C)(OC)C[C@@H](C)C(=O)[C@H](C)[C@@H](O)[C@](C)(O)[C@@H](CC)OC(=O)[C@@H]5C)C[C@@]4(C)OC)CC3)cc2c1=O	> 64	≤ 0.125	4 (≈ 3.39 µM)	> 64	4 (≈ 3.39 µM)	0.5 (≈ 0.423 µM)	16 (≈ 13.5 µM)	> 64	≤ 0.125	4 (≈ 3.39 µM)	> 64	4 (≈ 3.39 µM)	≤ 0.125	≤ 0.125
CCOC(=O)c1cn(CC)c2ccc(CCCN3CCN(CCC(=O)O[C@H]4[C@H](C)O[C@@H](O[C@H]5[C@H](C)[C@@H](O[C@@H]6O[C@H](C)C[C@H](N(C)C)[C@H]6O)[C@](C)(OC)C[C@@H](C)C(=O)[C@H](C)[C@@H](O)[C@](C)(O)[C@@H](CC)OC(=O)[C@@H]5C)C[C@@]4(C)OC)CC3)cc2c1=O	> 64	≤ 0.125	16 (≈ 13.6 µM)	> 64	4 (≈ 3.41 µM)	0.25 (≈ 0.213 µM)	16 (≈ 13.6 µM)	> 64	≤ 0.125	8 (≈ 6.82 µM)	> 64	4 (≈ 3.41 µM)	≤ 0.125	≤ 0.125
CCOC(=O)c1cn(C2CC2)c2ccc(CCCN3CCN(CCC(=O)O[C@H]4[C@H](C)O[C@@H](O[C@H]5[C@H](C)[C@@H](O[C@@H]6O[C@H](C)C[C@H](N(C)C)[C@H]6O)[C@](C)(OC)C[C@@H](C)C(=O)[C@H](C)[C@@H](O)[C@](C)(O)[C@@H](CC)OC(=O)[C@@H]5C)C[C@@]4(C)OC)CC3)cc2c1=O	> 64	≤ 0.125	16 (≈ 13.5 µM)	> 64	4 (≈ 3.37 µM)	0.5 (≈ 0.422 µM)	16 (≈ 13.5 µM)	> 64	≤ 0.125	4 (≈ 3.37 µM)	> 64	4 (≈ 3.37 µM)	≤ 0.125	≤ 0.125
CCOC(=O)c1cn(CC)c2ccc(C#CCN3CCN(CCC(=O)O[C@H]4[C@H](C)O[C@@H](O[C@H]5[C@H](C)[C@@H](O[C@@H]6O[C@H](C)C[C@H](N(C)C)[C@H]6O)[C@](C)(O)C[C@@H](C)CN(C)[C@H](C)[C@@H](O)[C@](C)(O)[C@@H](CC)OC(=O)[C@@H]5C)C[C@@]4(C)OC)CC3)cc2c1=O	> 64	≤ 0.125	≤ 0.125	4 (≈ 3.42 µM)	1 (≈ 0.854 µM)	≤ 0.125	32 (≈ 27.3 µM)	> 64	≤ 0.125	≤ 0.125	16 (≈ 13.7 µM)	1 (≈ 0.854 µM)	≤ 0.125	≤ 0.125
CCOC(=O)c1cn(CC)c2ccc(CCCN3CCN(CCC(=O)O[C@H]4[C@H](C)O[C@@H](O[C@H]5[C@H](C)[C@@H](O[C@@H]6O[C@H](C)C[C@H](N(C)C)[C@H]6O)[C@](C)(O)C[C@@H](C)CN(C)[C@H](C)[C@@H](O)[C@](C)(O)[C@@H](CC)OC(=O)[C@@H]5C)C[C@@]4(C)OC)CC3)cc2c1=O	> 64	≤ 0.125	≤ 0.125	2 (≈ 1.7 µM)	1 (≈ 0.851 µM)	≤ 0.125	32 (≈ 27.2 µM)	> 64	≤ 0.125	≤ 0.125	64 (≈ 54.5 µM)	0.25 (≈ 0.213 µM)	0.5 (≈ 0.426 µM)	≤ 0.125
CCOC(=O)c1cn(C2CC2)c2ccc(CCCN3CCN(CCC(=O)O[C@H]4[C@H](C)O[C@@H](O[C@H]5[C@H](C)[C@@H](O[C@@H]6O[C@H](C)C[C@H](N(C)C)[C@H]6O)[C@](C)(O)C[C@@H](C)CN(C)[C@H](C)[C@@H](OC)[C@](C)(O)[C@@H](CC)OC(=O)[C@@H]5C)C[C@@]4(C)OC)CC3)cc2c1=O	> 64	≤ 0.125	> 64	16 (≈ 13.3 µM)	4 (≈ 3.33 µM)	0.25 (≈ 0.208 µM)	32 (≈ 26.7 µM)	> 64	≤ 0.125	32 (≈ 26.7 µM)	> 64		1 (≈ 0.833 µM)	≤ 0.125
CC[C@H]1OC(=O)[C@H](C)[C@@H](O[C@H]2C[C@@](C)(OC)[C@@H](OC(=O)CCN3CCN(CCCc4ccc5c(c4)c(=O)c(C(=O)O)cn5CC)CC3)[C@H](C)O2)[C@H](C)[C@@H](O[C@@H]2O[C@H](C)C[C@H](N(C)C)[C@H]2O)[C@](C)(O)C[C@@H](C)CN(C)[C@H](C)[C@@H](OC)[C@]1(C)O	> 64	≤ 0.125	16 (≈ 13.8 µM)	1 (≈ 0.862 µM)	≤ 0.125	≤ 0.125	32 (≈ 27.6 µM)	4 (≈ 3.45 µM)	≤ 0.125	≤ 0.125	0.25 (≈ 0.215 µM)	0.5 (≈ 0.431 µM)	≤ 0.125	≤ 0.125
CC[C@H]1OC(=O)[C@H](C)[C@@H](O[C@H]2C[C@@](C)(OC)[C@@H](OCCCN3CCN(CCCc4ccc5c(c4)c(=O)c(C(=O)O)cn5CC)CC3)[C@H](C)O2)[C@H](C)[C@@H](O[C@@H]2O[C@H](C)C[C@H](N(C)C)[C@H]2O)[C@](C)(O)C[C@@H](C)CN(C)[C@H](C)[C@@H](O)[C@]1(C)O	> 64	0.25 (≈ 0.221 µM)	32 (≈ 28.3 µM)	32 (≈ 28.3 µM)	8 (≈ 7.06 µM)	4 (≈ 3.53 µM)	> 64	> 64	0.5 (≈ 0.442 µM)	8 (≈ 7.06 µM)	32 (≈ 28.3 µM)		8 (≈ 7.06 µM)	≤ 0.125
